Data published in ChEMBL document CHEMBL1221298, “InCl3 mediated one-pot multicomponent synthesis, anti-microbial, antioxidant and anticancer evaluation of 3-pyranyl indole derivatives” (Bioorg Med Chem Lett, 2010).
In brackets after ≈: the same amount, converted by molar mass. Activity calls are given as the source filed them. The rule behind the calls is not given here.

How the values were obtained:
Type in all cases: functional
MCF7 = experiment: Cytotoxicity against human MCF7 cells after 24 hrs by MTT assay; details: MCF7, 24 h
Outline: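 Exponentially growing cells plated at 10⁴ cells/well and allowed to attach, then exposed to test compounds or doxorubicin (dissolved in 0.1% DMSO, diluted in medium; range 1–100) for 24 h; controls received medium with 0.1% DMSO. MTT (1 mg/ml) added for 4 h at 37 °C, formazan dissolved in DMSO, absorbance read at 540 nm; % cytotoxicity calculated from blank-corrected absorbances versus control.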

Staphylococcus aureus [1] = experiment: microbe, parasite or virus in culture; details: ATCC 9144, 24 h, read-out: IZ
Bacillus cereus [2] = experiment: Antimicrobial activity against Bacillus cereus ATCC 11778 at 100 ug/ml after 24 hrs by paper disk diffusion method; details: ATCC 11778, 24 h, read-out: IZ
Escherichia coli [3] = experiment: microbe, parasite or virus in culture; details: ATCC 25922, 24 h, read-out: IZ
Klebsiella pneumoniae [4] = experiment: microbe, parasite or virus in culture; details: ATCC 11298, 24 h, read-out: IZ
Staphylococcus aureus [5] = experiment: microbe, parasite or virus in culture; details: ATCC 9144, 24 h
Bacillus cereus [6] = experiment: microbe, parasite or virus in culture; details: ATCC 11778, 24 h
Escherichia coli [7] = experiment: microbe, parasite or virus in culture; details: ATCC 25922, 24 h
Klebsiella pneumoniae [8] = experiment: microbe, parasite or virus in culture; details: ATCC 11298, 24 h
[9] = system: Radical scavenging activity; experiment: Antioxidant activity assessed as DPPH radical scavenging activity at 50 ug/ml
Outline: (§1)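 Each test sample was mixed with 1 ml DPPH in methanol, incubated at 37 °C for 30 min, and read spectrophotometrically at 517 nm with a blank reading. Scavenging % was expressed as the absorbance decrease at 517 nm relative to DPPH solution without test sample.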

[10] = system: Radical scavenging activity; experiment: Antioxidant activity assessed as DPPH radical scavenging activity at 100 ug/ml; outline: as §1
[11] = system: Radical scavenging activity; experiment: Antioxidant activity assessed as DPPH radical scavenging activity at 200 ug/ml; outline: as §1
[12] = system: Radical scavenging activity; experiment: Antioxidant activity assessed as DPPH radical scavenging activity at 400 ug/ml; outline: as §1
[13] = system: Radical scavenging activity; experiment: Antioxidant activity assessed as DPPH radical scavenging activity; outline: as §1
[14] = Antioxidant activity assessed as ABTS radical scavenging activity at 50 ug/ml
Outline: (§2)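 Test samples at 50, 100, 200 and 400 ug/ml were each mixed with 1 ml of freshly prepared ABTS radical cation solution, adjusted to absorbance 0.7–0.9 at 734 nm. Mixtures reacted 2 h in the dark, then absorbance was read at 734 nm against a blank. Scavenging % was taken as the absorbance decrease relative to ABTS solution without test sample.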

[15] = Antioxidant activity assessed as ABTS radical scavenging activity at 100 ug/ml; outline: as §2
[16] = Antioxidant activity assessed as ABTS radical scavenging activity at 200 ug/ml; outline: as §2
[17] = Antioxidant activity assessed as ABTS radical scavenging activity at 400 ug/ml; outline: as §2
[18] = Antioxidant activity assessed as ABTS radical scavenging activity; outline: as §2

MIC (Staphylococcus aureus [5]) [µg/mL] | MIC (Bacillus cereus [6]) [µg/mL] | MIC (Escherichia coli [7]) [µg/mL] | MIC (Klebsiella pneumoniae [8]) [µg/mL] | IC50 [13] [µg/mL] | IC50 [18] [µg/mL] | SMILES | zone of inhibition at 100 µg/mL (Staphylococcus aureus [1]) [mm] | zone of inhibition at 100 µg/mL (Bacillus cereus [2]) [mm] | zone of inhibition at 100 µg/mL (Escherichia coli [3]) [mm] | zone of inhibition at 100 µg/mL (Klebsiella pneumoniae [4]) [mm] | Activity ([9]; at 50 µg/mL) [%] | Activity ([10]; at 100 µg/mL) [%] | Activity ([11]; at 200 µg/mL) [%] | Activity ([12]; at 400 µg/mL) [%] | Activity ([14]; at 50 µg/mL) [%] | Activity ([15]; at 100 µg/mL) [%] | Activity ([16]; at 200 µg/mL) [%] | Activity ([17]; at 400 µg/mL) [%] | further results
24 (≈ 62.6 µM) | 35.4 (≈ 92.3 µM) | 27.5 (≈ 71.7 µM) | 25.5 (≈ 66.5 µM) | – | – | N#CC1=C(N)OC(c2c[nH]c3ccccc23)=C(C#N)C1c1cccc([N+](=O)[O-])c1 (centres undefined) | 19 | 13 | 16 | 15 | – | – | – | – | – | – | – | – | Activity [9]: inactive; Activity [10]: inactive; Activity [11]: inactive; Activity [12]: inactive; Activity [13]: inactive; Activity [14]: inactive; Activity [15]: inactive; Activity [16]: inactive; Activity [17]: inactive; Activity [18]: inactive
13.4 (≈ 35.9 µM) | 19 (≈ 51 µM) | 21.5 (≈ 57.7 µM) | 17.5 (≈ 46.9 µM) | – | – | N#CC1=C(N)OC(c2c[nH]c3ccccc23)=C(C#N)C1c1ccc(Cl)cc1 (centres undefined) | 23 | 18 | 19 | 18 | – | – | – | – | – | – | – | – | Activity [9]: inactive; Activity [10]: inactive; Activity [11]: inactive; Activity [12]: inactive; Activity [13]: inactive; Activity [14]: inactive; Activity [15]: inactive; Activity [16]: inactive; Activity [17]: inactive; Activity [18]: inactive
12.4 (≈ 33.3 µM) | 16.4 (≈ 44 µM) | 16.5 (≈ 44.3 µM) | 16.1 (≈ 43.2 µM) | 467.49 (≈ 1250 µM) | > 1000 | N#CC1=C(N)OC(c2c[nH]c3ccccc23)=C(C#N)C1c1ccccc1Cl (centres undefined) | 24 | 17 | 21 | 20 | 27.9 | 34 | 39.6 | 45.7 | 8.5 | 10.4 | 14.5 | 21.4 | –
25 (≈ 70.9 µM) | 27.8 (≈ 78.9 µM) | 26 (≈ 73.8 µM) | 27.2 (≈ 77.2 µM) | 1371.65 (≈ 3890 µM) | > 1000 | Cc1ccccc1C1C(C#N)=C(N)OC(c2c[nH]c3ccccc23)=C1C#N (centres undefined) | 16 | 15 | 16 | 15 | 25.8 | 27.4 | 28.3 | 32.5 | 10.4 | 17.2 | 21.4 | 25.7 | –
22.3 (≈ 63.3 µM) | 25.8 (≈ 73.2 µM) | 36.3 (≈ 103 µM) | 25.1 (≈ 71.2 µM) | 1590.74 (≈ 4510 µM) | > 1000 | Cc1ccc(C2C(C#N)=C(N)OC(c3c[nH]c4ccccc34)=C2C#N)cc1 (centres undefined) | 20 | 14 | 15 | 17 | 24.8 | 25.8 | 28.9 | 30.4 | 5.2 | 5.5 | 6.2 | 8.5 | –
15.2 (≈ 44.9 µM) | 18.5 (≈ 54.7 µM) | 19.6 (≈ 57.9 µM) | 20.2 (≈ 59.7 µM) | 308.2 (≈ 911 µM) | 993.66 (≈ 2940 µM) | N#CC1=C(N)OC(c2c[nH]c3ccccc23)=C(C#N)C1c1ccccc1 (centres undefined) | 22 | 16 | 18 | 18 | 38 | 46 | 49.7 | 51.2 | 14.4 | 19.3 | 24.5 | 26.7 | –
15.4 (≈ 41.8 µM) | 24.5 (≈ 66.5 µM) | 23.4 (≈ 63.5 µM) | 19.6 (≈ 53.2 µM) | < 50 | 858.69 (≈ 2330 µM) | COc1ccc(C2C(C#N)=C(N)OC(c3c[nH]c4ccccc34)=C2C#N)cc1 (centres undefined) | 21 | 16 | 18 | 19 | 53.6 | 56.9 | 59.9 | 60.2 | 12.4 | 20 | 26.4 | 28.7 | –

Second part, the molecule before the results:

SMILES | MIC (Staphylococcus aureus [5]) [µg/mL] | MIC (Bacillus cereus [6]) [µg/mL] | MIC (Escherichia coli [7]) [µg/mL] | MIC (Klebsiella pneumoniae [8]) [µg/mL] | IC50 [13] [µg/mL] | IC50 [18] [µg/mL] | zone of inhibition at 100 µg/mL (Staphylococcus aureus [1]) [mm] | zone of inhibition at 100 µg/mL (Bacillus cereus [2]) [mm] | zone of inhibition at 100 µg/mL (Escherichia coli [3]) [mm] | zone of inhibition at 100 µg/mL (Klebsiella pneumoniae [4]) [mm] | Activity ([9]; at 50 µg/mL) [%] | Activity ([10]; at 100 µg/mL) [%] | Activity ([11]; at 200 µg/mL) [%] | Activity ([12]; at 400 µg/mL) [%] | Activity ([14]; at 50 µg/mL) [%] | Activity ([15]; at 100 µg/mL) [%] | Activity ([16]; at 200 µg/mL) [%] | Activity ([17]; at 400 µg/mL) [%] | further results
COc1cccc2c1C(=O)c1c(O)c3c(c(O)c1C2=O)C[C@@](O)(C(=O)CO)C[C@@H]3O[C@H]1C[C@H](N)[C@H](O)[C@H](C)O1 [DOXORUBICIN] | – | – | – | – | – | – | – | – | – | – | – | – | – | – | – | – | – | – | GI50 (MCF7): 20 nM; TGI (MCF7): 210 nM
O=C(O)c1cn(C2CC2)c2cc(N3CCNCC3)c(F)cc2c1=O [CIPROFLOXACIN] | 0.2 (≈ 0.604 µM) | 0.3 (≈ 0.905 µM) | – | 0.1 (≈ 0.302 µM) | – | – | 26 | 25 | 27 | 26 | – | – | – | – | – | – | – | – | –
N#CC1=C(N)OC(c2c[nH]c3ccccc23)=C(C#N)C1c1cc(Br)c2c(c1)OCO2 (centres undefined) | 23.5 (≈ 50.9 µM) | 28.7 (≈ 62.2 µM) | 27.3 (≈ 59.2 µM) | 24.8 (≈ 53.8 µM) | 1779.24 (≈ 3860 µM) | > 1000 | 19 | 13 | 17 | 16 | 20.3 | 23.8 | 25.8 | 22.8 | 5.7 | 6.4 | 10 | 12.5 | –
CN(C)c1ccc(C2C(C#N)=C(N)OC(c3c[nH]c4ccccc34)=C2C#N)cc1 (centres undefined) | 23.8 (≈ 62.4 µM) | 25.6 (≈ 67.1 µM) | 26.7 (≈ 70 µM) | 25.2 (≈ 66.1 µM) | < 50 | 900 (≈ 2360 µM) | 18 | 15 | 17 | 16 | 72.1 | 73.1 | 74.6 | 75.7 | 14.4 | 18.5 | 20.5 | 26.7 | –
COc1cc(Br)c(C2C(C#N)=C(N)OC(c3c[nH]c4ccccc34)=C2C#N)cc1OC (centres undefined) | 21 (≈ 44 µM) | 24.5 (≈ 51.3 µM) | 29.5 (≈ 61.8 µM) | 33.4 (≈ 70 µM) | < 50 | 880.3 (≈ 1840 µM) | 20 | 14 | 16 | 19 | 51.7 | 53.8 | 57.3 | 64.4 | 18.5 | 20.5 | 24.2 | 26.7 | –
O=C1O[C@H]([C@@H](O)CO)C(O)=C1O [ASCORBIC ACID] | – | – | – | – | < 50 | 650 (≈ 3690 µM) | – | – | – | – | 77.2 | 79.7 | 82.3 | 85.3 | 28.8 | 29.7 | 31.5 | 33.4 | –
